Assay [1] addresses T1, Estrogen receptor (Ovis aries) (UniProt P49885+Q9TU15). Kind of assay: Relative efficiency(RE) in irreversible inhibition of lamb uterine estrogen receptor relative to iodoacetamide 23.
Assay [2] concerns the target T1, Estrogen receptor (Ovis aries). Kind of assay: In vitro agonist/antagonist activity in estrogen regulated transcriptional activation assay. The class given is functional. The settings on record: filed as partial agonist.
The next assay has as its target Estrogen receptor (Ovis aries, UniProt P49885+Q9TU15). Kind of assay: (§1) Irreversible inhibition of [3H]estradiol binding to lamb uterine estrogen receptor. The class given is protein assay. The essentials: (§2)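 Lamb uterine cytosol (4 mg protein/mL, immature lamb uteri, 20 mM Tris-HCl) adjusted to pH 8.5 with NaOH, preincubated 4 h at 0 °C with 10 nM–10 µM compound or no steroid. Charcoal treatment for 30 min at 0 °C, then centrifugation. […] Specific binding is expressed as % of unexposed cytosol. IC50 is the concentration giving 50% irreversible inhibition; duplicates in two experiments.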

Assay [3] addresses T1, Estrogen receptor (Ovis aries).
Assay [4] shares this target. The description is as §1. The class given is protein assay. In short, it runs like this:
as §2

Assay [5] has the same target. Kind of assay: In vitro agonist activity in estrogen regulated transcriptional activation assay. In kind it is functional. To be noted: filed as agonist.
For assay [6] the target is unchanged. Kind of assay: In vitro antagonist activity in estrogen regulated transcriptional activation assay. In kind it is functional. To be noted: filed as antagonist.

Experimental findings from ChEMBL document CHEMBL1128414, “Steroidal affinity labels of the estrogen receptor. 2. 17 alpha-[(Haloacetamido)alkyl]estradiols” (J Med Chem, 1995) are described below.

Molecules are shown by their SMILES. Activity calls are given as the source filed them. The calls are words filed in the database; no cut-off is given here.

`C[C@]12CC[C@@H]3c4ccc(O)cc4CC[C@H]3[C@@H]1CC[C@@]2(O)CCNC(=O)CBr` gave an RE in assay [1] of 0.011. Besides, the Hormonal activity entry in assay [2] was “Partial agonist”. The compound also gave an IC50 at Estrogen receptor of 1600 nM. In assay [3], the RAC app came out at 0.017. Besides, in assay [4], the Covalent binding result is “Active”.

Consider `CC(=O)NCCC[C@]1(O)CC[C@H]2[C@@H]3CCc4cc(O)ccc4[C@H]3CC[C@@]21C`, for which the Hormonal activity result in assay [2] was “Partial agonist”. Besides, the RAC app in assay [3] was 0.0084. Besides, in assay [4], the Covalent binding entry is “inactive”.

For `C[C@]12CC[C@@H]3c4ccc(O)cc4CC[C@H]3[C@@H]1CC[C@@]2(O)CCCNC(=O)CBr`, the RE in assay [1] was 0.34. For the same compound, the Hormonal activity result in assay [2] was “Partial agonist”. Besides, the IC50 on Estrogen receptor came out at 53 nM. The RAC app in assay [3] was found to be 0.019. Moreover, the Covalent binding result in assay [4] was “Active”.

Compound `C[C@]12CC[C@@H]3c4ccc(O)cc4CC[C@H]3[C@@H]1CC[C@@]2(O)CCCNC(=O)CI` had an RE in assay [1] of 1. Besides, the Hormonal activity entry in assay [2] was “Partial agonist”. This compound also came in with an IC50 at Estrogen receptor of 18 nM. For the same compound, in assay [3], the RAC app was 0.0084. The Covalent binding entry in assay [4] was “Active”.

Consider `C[C@]12CC[C@@H]3c4ccc(O)cc4CC[C@H]3[C@@H]1CC[C@@]2(O)CCOS(C)(=O)=O`, for which the Hormonal activity result in assay [5] is “Agonist”. In assay [3], the RAC app is 0.15. The Covalent binding entry in assay [4] was “inactive”.

On to `C[C@]12CC[C@@H]3c4ccc(O)cc4CCC3[C@@H]1CC[C@@]2(O)CNC(=O)CBr` (single isomer, unassigned), for which the RE in assay [1] is 0.0019. Also, the IC50 at Estrogen receptor was found to be 9700 nM. In addition, the Hormonal activity result in assay [6] is “Antagonist”. Besides, in assay [3], the RAC app came out at 0.0076. In assay [4], the Covalent binding result is “Active”.
